A word on the inhibition: it is the change of the read-out against control, counted positive when it falls. A low value points to little suppression. The term T/C denotes the ratio of treated to control.

Assay [1] deals with T1, Estrogen receptor (Mus musculus) (UniProt O08537+P19785). The assay is described as follows: Anti-uterotrophic effect in mice as uterine weight(mg) relative to body weight(g) at 10 ug dose. Format: functional. In a few lines:
(§1)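 Immature female NMRI mice, 20 days old, groups of six to ten; compound plus standard estrone 0.4 μg in olive oil (100 μL/animal) given sc on three consecutive days. Killed 24 h after last injection; uteri fixed in Bouin solution 2 h, dried at 100 °C for 18 h, weighed. Relative weight = uterine dry weight (mg)/body weight (g) × 100; mean of 6 animals ± SD.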

For assay [2], the target named is T1, Estrogen receptor (Mus musculus). Nature of the assay: Percent inhibition of estrone-stimulated uterotrophic effect in mice at 2 ug dose. Format: functional. Put shortly:
(§2)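 Antiuterotrophic test in immature female NMRI mice (20 days old). Estrone 0.4 μg was co-injected with the compound in olive oil, sc daily for three days. Uterine dry weight per body weight was read 24 h after the last dose. Inhibition (%) = 100 − [(W_S,T − W_V)/(W_S − W_V) × 100], where W_V is the vehicle control.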

For assay [3] the target is unchanged. The assay is described as follows: Uterotrophic effect in mice as uterine weight(mg) relative to body weight(g) at 250 ug dose. Format: functional, tissue-based. Put shortly: (§3)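 Uterotrophic test: 20-day-old immature female NMRI mice, six to ten per group, received compound alone in olive oil (100 μL/animal) sc on three consecutive days; controls received vehicle. After 24 h, uteri were Bouin-fixed 2 h and dried 18 h at 100 °C. Uterine dry weight (mg)/body weight (g) × 100; mean of 6 ± SD.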

The target is the same in assay [4]. Nature of the assay: Percent inhibition of estrone-stimulated uterotrophic effect in mice at 250 ug dose. The class given is functional. Put shortly: as §2
Assay [5] addresses Estrogen receptor (Bos taurus) (UniProt Q9XSB5+P49884). The assay is described as follows: Relative binding affinity for calf uterine estrogen receptor compared to 17-beta-estradiol (E2). Format: protein assay. In a few lines: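 Competitive binding in calf uterine cytosol (final protein 3 mg/mL) in Tris-EDTA-NaN3 buffer, pH 7.5. 5 nM [3H]17β-estradiol plus competitor at 10^-9 to 10^-5 M, 18 h at 4 °C. Free ligand removed with dextran-coated charcoal (90 min, 4 °C). Nonspecific binding from 4 μM estradiol. RBA = ratio of estradiol to test molar concentrations giving 50% displacement × 100.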

The target of assay [6] is T1, Estrogen receptor (Mus musculus). The assay is described as follows: Anti-uterotrophic effect in mice as uterine weight(mg) relative to body weight(g) at 250 ug dose. The class given is functional. Put shortly:
as §1

The test system of assay [7] is MDA-MB-231. The assay is described as follows: Inhibition of hormone-independent MDA-MB 231 mammary tumor cell proliferation at 5*10e-6 M. The class given is functional, Homo sapiens. Put shortly: (§4)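 MDA-MB 231 cells were grown in McCoy 5a medium with 10% NCS and were pre-grown 3 d in microplates before drug medium was added (controls 0.1% DMF). After 2 days of incubation, wells were fixed with 1% glutaraldehyde, stained with 0.02% crystal violet, and read by optical density. T/C (%) was corrected for initial density (vinblastine 10^-7 M). 16 replicates ± SD.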

Assay [8] deals with T1, Estrogen receptor (Mus musculus). Nature of the assay: Uterotrophic effect in mice as uterine weight(mg) relative to body weight(g) at 50 ug dose. Format: functional, tissue-based. In a few lines:
as §3

Assay [9] has the same target. Nature of the assay: Percent inhibition of estrone-stimulated uterotrophic effect in mice at 50 ug dose. Format: functional. In a few lines:
as §2

In assay [10] the test system is MCF7. The assay is described as follows: Inhibition of hormone-sensitive MCF-7 mammary tumor cell proliferation at 1*10e-7 M. The class given is functional, Homo sapiens. Put shortly:
(§5)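 MCF-7 cells were grown in modified improved MEM with 10% newborn calf serum at 37 °C and 5% CO2, plated in 96-well plates for 3 d, then given drug medium (controls 0.1% DMF). After 3 days, cells were glutaraldehyde-fixed and crystal violet-stained; T/C = test/control optical density, corrected for initial density (vinblastine 10^-7 M). 16 replicates ± SD.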

Assay [11] relates to MDA-MB-231. The assay is described as follows: Inhibition of hormone-independent MDA-MB 231 mammary tumor cell proliferation at 1*10e-6 M. The class given is functional, Homo sapiens. Put shortly:
as §4

The target in assay [12] is T1, Estrogen receptor (Mus musculus). The assay is described as follows: Anti-uterotrophic effect in mice as uterine weight(mg) relative to body weight(g) at 2 ug dose. Format: functional. Put shortly:
as §1

In assay [13] the test system is MCF7. The assay is described as follows: Inhibition of hormone-sensitive MCF-7 mammary tumor cell proliferation at 1*10e-5 M. The class given is functional, Homo sapiens. Put shortly:
as §5

Assay [14] relates to MDA-MB-231. Nature of the assay: Inhibition of hormone-independent MDA-MB 231 mammary tumor cell proliferation at 1*10e-7 M. Format: functional, Homo sapiens. Put shortly: as §4
The target in assay [15] is T1, Estrogen receptor (Mus musculus). The assay is described as follows: Uterotrophic effect in mice as uterine weight(mg) relative to body weight(g) at 2 ug dose. Format: functional, tissue-based. Put shortly: as §3
In assay [16] the test system is MCF7. The assay is described as follows: Inhibition of hormone-sensitive MCF-7 mammary tumor cell proliferation at 1*10e-6 M. The class given is functional, Homo sapiens. Put shortly:
as §5

Assay [17] relates to MDA-MB-231. The assay is described as follows: Inhibition of hormone-independent MDA-MB 231 mammary tumor cell proliferation at 1*10e-5 M. The class given is functional, Homo sapiens. Put shortly: as §4
Assay [18] deals with T1, Estrogen receptor (Mus musculus). Nature of the assay: Uterotrophic effect in mice as uterine weight(mg) relative to body weight(g) at 10 ug dose. The class given is functional, tissue-based. Put shortly:
as §3

The subject of assay [19] is MCF7. Nature of the assay: Inhibition of hormone-sensitive MCF-7 mammary tumor cell proliferation at 5*10e-6 M. Format: functional, Homo sapiens. Put shortly:
as §5

For assay [20], the target named is T1, Estrogen receptor (Mus musculus). The assay is described as follows: Anti-uterotrophic effect in mice as uterine weight(mg) relative to body weight(g) at 50 ug dose. The class given is functional. Put shortly:
as §1

The target is the same in assay [21]. Nature of the assay: Percent inhibition of estrone-stimulated uterotrophic effect in mice at 10 ug dose. Format: functional. Put shortly:
as §2

T1 sequence (O08537 whole entry, looked up): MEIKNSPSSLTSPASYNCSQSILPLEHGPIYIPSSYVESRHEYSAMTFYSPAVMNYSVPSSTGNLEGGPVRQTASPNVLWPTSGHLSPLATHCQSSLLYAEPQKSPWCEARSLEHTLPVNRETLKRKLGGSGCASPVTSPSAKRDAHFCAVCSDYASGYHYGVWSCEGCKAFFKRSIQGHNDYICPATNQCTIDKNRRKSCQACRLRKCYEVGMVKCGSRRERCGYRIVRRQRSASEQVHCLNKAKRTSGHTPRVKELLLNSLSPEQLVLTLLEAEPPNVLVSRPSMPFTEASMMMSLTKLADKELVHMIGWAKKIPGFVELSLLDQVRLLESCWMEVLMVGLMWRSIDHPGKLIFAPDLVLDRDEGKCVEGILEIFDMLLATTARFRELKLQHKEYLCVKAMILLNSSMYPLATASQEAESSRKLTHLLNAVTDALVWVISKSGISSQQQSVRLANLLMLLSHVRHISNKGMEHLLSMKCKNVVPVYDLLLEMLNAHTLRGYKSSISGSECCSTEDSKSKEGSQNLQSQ
T1 sequence (P19785 whole entry, looked up): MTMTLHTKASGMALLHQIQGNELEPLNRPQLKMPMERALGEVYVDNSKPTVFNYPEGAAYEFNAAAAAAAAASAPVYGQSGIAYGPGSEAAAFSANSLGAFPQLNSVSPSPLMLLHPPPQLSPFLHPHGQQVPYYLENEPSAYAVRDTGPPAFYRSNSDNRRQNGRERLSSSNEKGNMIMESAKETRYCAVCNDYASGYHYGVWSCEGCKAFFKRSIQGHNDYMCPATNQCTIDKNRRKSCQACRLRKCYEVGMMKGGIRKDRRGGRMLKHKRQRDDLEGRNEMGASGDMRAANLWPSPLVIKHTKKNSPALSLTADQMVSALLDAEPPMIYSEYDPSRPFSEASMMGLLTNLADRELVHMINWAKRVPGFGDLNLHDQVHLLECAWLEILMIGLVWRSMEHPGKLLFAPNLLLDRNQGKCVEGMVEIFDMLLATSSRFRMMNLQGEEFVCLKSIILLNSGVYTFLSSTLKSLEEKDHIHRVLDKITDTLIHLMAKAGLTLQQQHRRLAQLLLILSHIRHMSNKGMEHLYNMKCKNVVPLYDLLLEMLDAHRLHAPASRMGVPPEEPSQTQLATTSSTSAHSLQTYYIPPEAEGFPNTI

On to `CC(=O)Oc1ccc2c(c1)CC(C)n1c-2c(C=O)c2cc(OC(C)=O)ccc21` (stereo not drawn), for which the Relative uterus weight in assay [1] came out at 42.8; in [3], 43.2; in [6], 44.4; in assay [8] it was 24.6; in [12], 60.5; in assay [15] it was 14.8. In addition, the Relative uterus weight in [18] worked out at 18.2; in assay [20], 36.5. The inhibition in assay [2] was 0%; in [4], 32%; in assay [9], 49%; in assay [21], 36%. Further, in assay [5], the relative binding affinity (RBA) was determined as 3.9. In addition, the T/C with MDA-MB-231 [7] was 94%; in the assay with MCF7 [10], 93%; in the assay on MDA-MB-231 [11], 104%; in the assay on MCF7 [13], 23%; in the assay on MDA-MB-231 [14] it was 109%; with MCF7 [16], 94%. The T/C turned out to be 61% in the assay with MDA-MB-231 [17] and 54% in the assay on MCF7 [19].
In the case of `CCC1Cc2cc(OC(C)=O)ccc2-c2c(C=O)c3cc(OC(C)=O)ccc3n21` (stereo not drawn), the Relative uterus weight in [1] was found to be 46.1; in assay [3], 41.8; in assay [6], 24.6; in assay [8], 20.5; in assay [12], 45.3; in [15], 18.2. Further, the results for the Relative uterus weight in [18] and in assay [20] were 17.2 and 27, respectively. For the same compound, the inhibition stood at 25% in [2], 80% in [4], 74% in [9] and 22% in assay [21]. This compound came in with a relative binding affinity (RBA) in assay [5] of 3.3. The T/C in the assay on MDA-MB-231 [7] is listed as 86%; in the assay with MCF7 [10], 85%; with MDA-MB-231 [11] it was 111%; with MCF7 [13] it was 12%; in the assay with MDA-MB-231 [14] it was 106%; with MCF7 [16] it was 91%. In addition, the T/C in the assay on MDA-MB-231 [17] is given as 52%; in the assay with MCF7 [19], 43%.
For the compound `CCCCC1Cc2cc(OC(C)=O)ccc2-c2c(C=O)c3ccc(OC(C)=O)cc3n21` (stereo not drawn), the Relative uterus weight in [1] turned out to be 46.7; in assay [3] it was 10.6; in assay [6] it was 47.5; in assay [8], 12.3; in [12], 52.8; in [15] it was 16.7. The Relative uterus weight came out at 13.7 in assay [18] and 51.8 in [20]. Further, the inhibition in [2] came to 6%; in assay [4], 19%; in [9] it was 8%; in [21], 20%. Besides, in assay [5], the relative binding affinity (RBA) amounted to 0.7. Moreover, the T/C turned out to be 24% in the assay on MDA-MB-231 [7]; 66% in the assay with MCF7 [10]; 30% in the assay with MDA-MB-231 [11]; 0% with MCF7 [13]; 104% in the assay with MDA-MB-231 [14]; 0% with MCF7 [16]. Moreover, the figures for the T/C in the assay on MDA-MB-231 [17] and in the assay with MCF7 [19] were 16% and 0%, respectively.

For the origin of these results see ChEMBL document CHEMBL1126131, “6-Alkyl-12-formylindolo[2,1-a]isoquinolines. Syntheses, estrogen receptor binding affinities, and stereospecific cytostatic activity” (1992).
